Measured values published in ChEMBL document CHEMBL4371029, “Design, synthesis and evaluation of N2,N4-diaminoquinazoline based inhibitors of phosphodiesterase type 5” (Bioorg Med Chem Lett, 2019).
pEC50, pIC50: −log10 of the molar value. ≈ marks a conversion by molar mass, not a printed value.

Tests used:
A549 = experiment: Cytotoxicity against human A549 cells after 72 hrs by MTT assay; assay type: cell-based; details: A549, 72 h
How it was run: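 A549 adenocarcinomic human alveolar basal epithelial cells (ATCC CCL-185). Viability read by MTT; result expressed as IC50.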

[1] = Inhibition of histone activated chicken PDE6 using [3H]cGMP as substrate measured after 10 mins by scintillation counting method; set-up: species or system Gallus gallus
How it was run: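 Radioactive enzyme assay adapted from Sonnenburg et al. IC50 is the concentration giving 50% enzyme inhibition. Percent inhibition at the highest concentration tested is also recorded.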

[2] = Selectivity index, ratio of IC50 for histone activated chicken PDE6 to IC50 for rat lung PDE5
[3] = Selectivity index, ratio of IC50 for human A549 cells to IC50 for rat lung PDE5
[4] = Equilibrium solubility of the compound in pH 7.4 phosphate buffer saline at 1 mg sonicated for 1 hr followed by 6 hrs incubation by shake flask method; assay type: physicochemical; details: phosphate buffered saline
[5] = molecular target: cGMP-specific 3',5'-cyclic phosphodiesterase (Rattus norvegicus, UniProt O54735); experiment: Inhibition of rat lung PDE5 using [3H]cGMP as substrate measured after 10 mins by scintillation counting method
Artery = experiment: Vasorelaxant activity in Wistar rat endothelium intact pulmonary artery rings assessed as inhibition of phenylephrine-induced contraction; assay type: functional, tissue-based

SMILES	pIC50 (A549)	pIC50 [1]	Ratio IC50 [2]	Ratio IC50 [3]	solubility thermodynamic at 6 h [4] [µM]	pIC50 [5]	pEC50 (Artery)
c1csc(CNc2nc(Nc3ccc(N4CCOCC4)cc3)nc3ccccc23)c1	4.94	6.21	1.19	22	480 (≈ 200 µg/mL)	6.29	–
O=C(Nc1ccccc1)Nc1ccc(Nc2nc(NCc3cccs3)c3ccccc3n2)cc1	–	–	–	–	–	6.11	–
c1ccc(CNc2nc(Nc3ccc(N4CCOCC4)cc3)nc3ccccc23)cc1	4.92	6.35	0.86	23	600 (≈ 247 µg/mL)	6.28	–
COc1cc2nc(Nc3cccc(S(N)(=O)=O)c3)nc(NCc3ccccc3)c2cc1OC	–	–	–	–	–	6.66	–
NS(=O)(=O)c1ccc(Nc2nc(NCc3cccs3)c3ccccc3n2)cc1	–	–	–	–	–	6.65	–
CCCc1nn(C)c2c(=O)[nH]c(-c3cc(S(=O)(=O)N4CCN(C)CC4)ccc3OCC)nc12	–	7.89	–	–	–	–	6.85
NS(=O)(=O)c1ccc(Nc2nc(NCc3ccccc3)c3ccccc3n2)cc1	–	–	–	–	–	6.02	–
COc1cccc(CNc2nc(Nc3cccc(S(N)(=O)=O)c3)nc3ccccc23)c1	–	–	–	–	–	6.46	–
COc1cccc(CNc2nc(Nc3cccc(S(N)(=O)=O)c3)nc3cc(OC)c(OC)cc23)c1	–	–	–	–	–	6.35	–
NS(=O)(=O)c1cccc(Nc2nc(NCc3cccs3)c3ccccc3n2)c1	4.82	6.44	4.04	169	340 (≈ 140 µg/mL)	7.05	5.64
Cc1cc(Nc2nc(Nc3cccc(S(N)(=O)=O)c3)nc3ccccc23)n[nH]1	–	–	–	–	–	5.43	–
Clc1cnc(Nc2ccccc2)nc1NCc1ccccc1	–	4.47	–	–	–	< 5.00	–
COc1cc2nc(Nc3cccc(S(N)(=O)=O)c3)nc(NCc3ccco3)c2cc1OC	–	–	–	–	–	6.55	–
COc1cc2nc(Nc3cccc(S(N)(=O)=O)c3)nc(NCc3cccs3)c2cc1OC	–	–	–	–	–	6.26	–
NS(=O)(=O)c1cccc(Nc2nc(NCc3ccco3)c3ccccc3n2)c1	4.57	6.72	1.64	232	380 (≈ 150 µg/mL)	6.94	–
NC(=O)c1cccc(Nc2nc(NCc3cccs3)c3ccccc3n2)c1	–	–	–	–	–	6.54	–
CN(C)S(=O)(=O)c1ccc(Nc2nc(NCc3ccccc3)c3ccccc3n2)cc1	–	–	–	–	–	5.90	–
c1ccc(Nc2nc(NCc3cccs3)c3ccccc3n2)cc1	–	–	–	–	–	5.84	–
NC(=O)c1ccc(Nc2nc(NCc3cccs3)c3ccccc3n2)cc1	–	–	–	–	–	6.75	–
NS(=O)(=O)c1cccc(Nc2nc(NCc3ccccc3)c3ccccc3n2)c1	4.95	6.48	4.61	155	1370 (≈ 556 µg/mL)	7.14	5.79
c1ccc(CNc2nc(Nc3ccccc3)nc3ccccc23)cc1	4.91	6.05	0.65	9	410 (≈ 134 µg/mL)	5.86	–
